ChEMBL document CHEMBL1671657, “MurF inhibitors with antibacterial activity: effect on muropeptide levels” (Antimicrob Agents Chemother, 2009)
Values after ≈ are worked out from the molar mass of the structure shown. Active and inactive are the calls of the source. The calls are words filed in the database; no cut-off is given here.

Legend:
Staphylococcus aureus [1] = assay: Inhibition of Staphylococcus aureus ATCC 29213 MurF assessed as UDP-MurNAc-pentapeptide product level at 2 times MIC by HPLC (reference value: 1 mAU)
In short: (§1)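 After 30 min, muropeptides were extracted and quantified by HPLC peak area, normalized to the control. The HPLC detection limit was 12 mAU. Results are representative of two independent experiments.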

Escherichia coli [2] = assay: Antimicrobial activity against Escherichia coli OC9040 by broth microdilution method; assay type: functional
In short: (§2)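 MICs by CLSI broth microdilution. Where polymyxin B nonapeptide was included, it was present at 2 μg/ml alongside the test compound.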

Staphylococcus aureus [3] = assay: Inhibition of Staphylococcus aureus ATCC 29213 MurF assessed as UDP-MurNAc-pentapeptide product level at 4 times MIC by HPLC (reference value: 1 mAU); in short: as §1
Escherichia coli [4] = assay: Antimicrobial activity against LPS-deffective Escherichia coli OC2530 by broth microdilution method; assay type: functional; in short: as §2
Staphylococcus aureus [5] = assay: Bacteriostatic activity against Staphylococcus aureus ATCC 29213 at 2 times MIC; assay type: functional, organism-based
Enterococcus faecalis = assay: Antimicrobial activity against Enterococcus faecalis ATCC 29212 by broth microdilution method; assay type: functional; in short: as §2
Enterococcus faecium = assay: Antimicrobial activity against Enterococcus faecium OC3312 by broth microdilution method; assay type: functional; in short: as §2
Escherichia coli [6] = assay: Antimicrobial activity against Escherichia coli OC2605 by broth microdilution method; assay type: functional
In short: (§3)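 CLSI broth microdilution MIC; strains from the sponsor's in-house collection.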

Staphylococcus aureus [7] = assay: Antimicrobial activity against methicillin-resistant Staphylococcus aureus OC3726 by broth microdilution method; assay type: functional; in short: as §3
Escherichia coli [8] = assay: Antimicrobial activity against Escherichia coli ATCC 25922 by broth microdilution method; assay type: functional; in short: as §2
Staphylococcus aureus [9] = assay: Inhibition of Staphylococcus aureus ATCC 29213 MurF assessed as UDP-MurNAc-tripeptide substrate level at MIC by HPLC (reference value: 1 mAU); in short: as §1
Staphylococcus aureus [10] = assay: Antimicrobial activity against Staphylococcus aureus ATCC 29213 assessed as cell lysis; assay type: functional, organism-based
Staphylococcus aureus [11] = assay: Antimicrobial activity against methicillin-resistant Staphylococcus aureus OC2878 by broth microdilution method; assay type: functional; in short: as §3
Staphylococcus aureus [12] = assay: Antimicrobial activity against Staphylococcus aureus ATCC 29213 assessed as growth inhibition; assay type: functional, organism-based
Staphylococcus aureus [13] = assay: Antimicrobial activity against Staphylococcus aureus ATCC 29213 by broth microdilution method; assay type: functional; in short: as §2
Staphylococcus aureus [14] = assay: Inhibition of Staphylococcus aureus ATCC 29213 MurF assessed as UDP-MurNAc-pentapeptide product level at MIC by HPLC ([…])
[15] = Inhibition of Escherichia coli MurF
Staphylococcus aureus [16] = assay: Antimicrobial activity against Staphylococcus aureus OC4172 by broth microdilution method; assay type: functional; in short: as §2
Staphylococcus aureus [17] = assay: Inhibition of Staphylococcus aureus ATCC 29213 MurF assessed as UDP-MurNAc-tripeptide substrate level at 2 times MIC by HPLC (reference value: 1 mAU); in short: as §1
Staphylococcus aureus [18] = assay: Inhibition of Staphylococcus aureus ATCC 29213 MurF assessed as UDP-MurNAc-tripeptide substrate level at 4 times MIC by HPLC (reference value: 1 mAU); in short: as §1

## COc1ccc2nc(OC)c([C@@H](c3ccccc3)[C@](O)(CCc3ccccc3)CCN(C)C)cc2c1
Staphylococcus aureus [1]
  Activity (fold of control): 0.34
Escherichia coli [2]
  MIC: > 32 µg/mL
Staphylococcus aureus [3]
  Activity (fold of control): 0.21
Escherichia coli [4]
  MIC: 8 µg/mL (≈ 16.5 µM)
Staphylococcus aureus [5]
  Activity: Active
Enterococcus faecalis
  MIC: 8 µg/mL (≈ 16.5 µM)
Enterococcus faecium
  MIC: 8 µg/mL (≈ 16.5 µM)
Escherichia coli [6]
  MIC: > 32 µg/mL
Staphylococcus aureus [7]
  MIC: 8 µg/mL (≈ 16.5 µM)
Escherichia coli [8]
  MIC: > 32 µg/mL
Staphylococcus aureus [9]
  Activity (fold of control): > 10
Staphylococcus aureus [10]
  Activity: inactive
Staphylococcus aureus [11]
  MIC: 8 µg/mL (≈ 16.5 µM)
Staphylococcus aureus [12]
  inhibition: Dose-dependent effect
Staphylococcus aureus [13]
  MIC: 8 µg/mL (≈ 16.5 µM)
Staphylococcus aureus [14]
  Activity (fold of control): 0.6
[15]
  IC50: 29 µM
Staphylococcus aureus [16]
  MIC: 8 µg/mL (≈ 16.5 µM)
Staphylococcus aureus [17]
  Activity (fold of control): > 38
Staphylococcus aureus [18]
  Activity (fold of control): > 67
